From ChEMBL document CHEMBL1138275, “Activity of sulfonium bisphosphonates on tumor cell lines” (J Med Chem, 2007)

How the values were obtained:
[1] = test system: NCI-H460; assay: Growth inhibition of human NCI-H460 cells after 4 days by MTT assay; type: functional, cell-based; conditions: NCI-H460, 96 h
Summary of the method: (§1)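 Cell lines from NCI, grown in RPMI-1640 with 2 mM L-glutamine and 10% FBS at 37 °C, 5% CO2, 100% humidity. Aqueous 0.01 M stocks, half-log serial dilutions in medium, typically 316 µM to 10 nM. 5000 cells/well exposed 4 days. MTT added for 2 h, detergent lysis, overnight dark at room temperature, A600 read. IC50 from rectangular hyperbolic fit of percent inhibition.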

[2] = test system: MCF7; assay: Growth inhibition of human MCF7 cells after 4 days by MTT assay; type: functional, cell-based; conditions: MCF7, 96 h
[3] = test system: SF-268; assay: Growth inhibition of human SF268 cells after 4 days by MTT assay; type: functional, cell-based; conditions: SF-268, 96 h; summary of the method: as §1
[4] = target: T1, Farnesyl pyrophosphate synthase (Homo sapiens, UniProt P14324); assay: Inhibition of human FPPS
T1 sequence (P14324 whole entry): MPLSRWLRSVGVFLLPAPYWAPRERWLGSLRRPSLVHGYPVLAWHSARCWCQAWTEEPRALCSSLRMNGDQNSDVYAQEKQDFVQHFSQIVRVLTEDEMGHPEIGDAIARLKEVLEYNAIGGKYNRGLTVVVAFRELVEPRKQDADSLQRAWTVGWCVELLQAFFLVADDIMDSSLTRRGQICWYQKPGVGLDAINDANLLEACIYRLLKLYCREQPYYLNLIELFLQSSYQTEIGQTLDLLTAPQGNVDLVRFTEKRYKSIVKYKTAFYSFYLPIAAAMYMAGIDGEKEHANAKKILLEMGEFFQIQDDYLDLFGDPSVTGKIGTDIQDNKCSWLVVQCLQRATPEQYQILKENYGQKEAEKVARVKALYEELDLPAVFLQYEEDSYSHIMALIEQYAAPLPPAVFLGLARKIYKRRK

| Compound | IC50 ([1]; read-out: IC50) [µM] | IC50 ([1]; read-out: pIC50 (converted)) [µM] | IC50 ([2]; read-out: IC50) [µM] | IC50 ([2]; read-out: pIC50 (converted)) [µM] | IC50 ([3]; read-out: IC50) [µM] | IC50 ([3]; read-out: pIC50 (converted)) [µM] | IC50 ([4]; read-out: IC50) [µM] | IC50 ([4]; read-out: pIC50 (converted)) [µM] |
| --- | --- | --- | --- | --- | --- | --- | --- | --- |
| CCC[S+](C)CC(O)(P(=O)([O-])O)P(=O)(O)O (stereo unspecified) | 74.1 | 79.4 | 162 | 158 | 96.1 | 100 |  |  |
| CCC[S+](C)CC(P(=O)([O-])O)P(=O)(O)O (stereo unspecified) | 95.5 | 100 | 240 | 251 | 223 | 200 | 0.53 |  |
| CCCCC[S+](C)CCC(O)(P(=O)([O-])O)P(=O)(O)O (stereo unspecified) | 200 | 200 | 389 | 398 | 196 | 200 |  |  |
| CCC[S+](C)CCC(O)(P(=O)([O-])O)P(=O)(O)O (stereo unspecified) | 759 | 794 | 813 | 794 | 714 | 631 |  |  |
| C[S+](CCCCCc1ccccc1)CC(P(=O)([O-])O)P(=O)(O)O (stereo unspecified) | 23.4 | 25.1 | 21.4 | 20 | 17.9 | 15.8 |  |  |
| CCCCCCCCCCCCCCCC[S+](C)CC(P(=O)([O-])O)P(=O)(O)O (stereo unspecified) | 1.41 | 1.26 | 1.12 | 1 | 1.08 | 1 | 45.6 |  |
| C[S+](CCCCc1ccccc1)CC(P(=O)([O-])O)P(=O)(O)O (stereo unspecified) | 47.9 | 50.1 | 45.7 | 50.1 | 43.9 | 39.8 |  |  |
| CCCCCCCC[S+](C)CC(P(=O)([O-])O)P(=O)(O)O (stereo unspecified) | 12.3 | 12.6 | 21.4 | 20 | 14.7 | 15.8 |  |  |
| O=P([O-])(O)C(O)(CC[S+]1CCCC1)P(=O)(O)O (stereo unspecified) | 158 | 158 | 195 | 200 | 129 | 126 |  |  |
| O=P([O-])(O)C(O)(C[S+]1CCCC1)P(=O)(O)O (stereo unspecified) | 126 | 126 | 100 | 100 | 101 | 100 |  |  |
| C[S+](CCCc1ccccc1)CC(O)(P(=O)([O-])O)P(=O)(O)O (stereo unspecified) | 13.8 | 12.6 | 17.8 | 15.8 | 10.7 | 10 |  |  |
| C[S+](CCCOc1ccccc1)CC(O)(P(=O)([O-])O)P(=O)(O)O (stereo unspecified) | 16.6 | 15.8 | 93.3 | 100 | 34.5 | 31.6 |  |  |
| C[S+](CCCc1ccccc1)CCC(O)(P(=O)([O-])O)P(=O)(O)O (stereo unspecified) | 66.1 | 63.1 | 105 | 100 | 65.9 | 63.1 |  |  |
| C[S+](CCCOc1ccccc1)CCC(O)(P(=O)([O-])O)P(=O)(O)O (stereo unspecified) | 151 |  | 184 |  | 171 |  |  |  |
| CCCCCCCCCCC[S+](C)CC(P(=O)([O-])O)P(=O)(O)O (stereo unspecified) | 3.7 |  | 14.2 |  | 3.7 |  |  |  |
| CCCCCCCCCCCCCCCCCCCC[S+](C)CC(P(=O)([O-])O)P(=O)(O)O (stereo unspecified) | 1.15 | 1.26 | 0.95 | 1 | 1.49 | 1.58 | 27.4 | 0.251 |

| Compound | IC50 ([1]; read-out: IC50) [µM] | IC50 ([1]; read-out: pIC50 (converted)) [µM] | IC50 ([2]; read-out: IC50) [µM] | IC50 ([2]; read-out: pIC50 (converted)) [µM] | IC50 ([3]; read-out: IC50) [µM] | IC50 ([3]; read-out: pIC50 (converted)) [µM] | IC50 ([4]; read-out: IC50) [µM] | IC50 ([4]; read-out: pIC50 (converted)) [µM] |
| --- | --- | --- | --- | --- | --- | --- | --- | --- |
| CCCCCCCCCC[S+](C)CC(P(=O)([O-])O)P(=O)(O)O (stereo unspecified) | 0.32 | 0.316 | 0.62 | 0.631 | 0.37 | 0.398 | 0.24 |  |
| CCCCCCCCCCCCCC[S+](C)CC(P(=O)([O-])O)P(=O)(O)O (stereo unspecified) | 0.48 | 0.501 | 11 | 10 | 0.88 | 0.794 | 8.47 |  |
| C[S+](CCc1ccccc1)CCC(O)(P(=O)([O-])O)P(=O)(O)O (stereo unspecified) | 183 |  | 251 |  | 198 |  |  |  |
| CCCCCCCCCCCC[S+](C)CC(P(=O)([O-])O)P(=O)(O)O (stereo unspecified) | 0.21 | 0.2 |  |  | 0.29 | 0.316 |  |  |
| C[S+](C)CC(O)(P(=O)([O-])O)P(=O)(O)O (stereo unspecified) | 191 | 200 | 200 | 200 | 171 | 158 | 1.03 |  |
| C[S+](CCCc1ccccc1)CC(P(=O)([O-])O)P(=O)(O)O (stereo unspecified) | 55 | 50.1 | 57.5 | 63.1 | 48.6 | 50.1 |  |  |
| O=P([O-])(O)C(O)(C[S+]1CCCCC1)P(=O)(O)O (stereo unspecified) | 209 | 200 | 302 | 316 | 240 | 251 |  |  |
| C[S+](C)CCC(O)(P(=O)([O-])O)P(=O)(O)O (stereo unspecified) | 95.1 |  | 258 |  | 100 |  | 9 |  |
| O=P([O-])(O)C(O)(CC[S+]1CCCCC1)P(=O)(O)O (stereo unspecified) | 355 | 316 | 513 | 501 | 431 | 398 |  |  |
| CCCCC[S+](C)CC(P(=O)([O-])O)P(=O)(O)O (stereo unspecified) | 128 |  | 224 |  | 189 |  | 1.08 |  |
| O=P([O-])(O)C(C[S+]1CCCC1)P(=O)(O)O (stereo unspecified) | 83.2 | 79.4 | 95.5 | 100 | 87.8 | 79.4 |  |  |
| CCCCCCCC[S+](C)CCC(O)(P(=O)([O-])O)P(=O)(O)O (stereo unspecified) | 25.7 | 25.1 | 32.4 | 31.6 | 20.3 | 20 |  |  |
| O=P([O-])(O)C(O)(CC[S+]1CCC(c2ccccc2)C1)P(=O)(O)O (stereo unspecified) | 245 | 251 | 339 | 316 | 264 | 251 |  |  |
| CCCCCCCCCCCCCCCCCC[S+](C)CC(P(=O)([O-])O)P(=O)(O)O (stereo unspecified) | 1.23 | 1.26 | 1.41 | 1.26 | 1.71 | 1.58 | 7.45 |  |
| CCCCCCCCCCCCC[S+](C)CC(P(=O)([O-])O)P(=O)(O)O (stereo unspecified) | 3.4 |  | 2.8 |  | 3.1 |  |  |  |
